≈ marks a conversion by molar mass, not a printed value. Calls of active or inactive are those of the source. The calls are words filed in the database; no cut-off is given here.
Assays:
[1] = target: Acetylcholinesterase (Electrophorus electricus) (UniProt O42275); test: Inhibition of electric eel AChE using acetylthiocholine iodide as substrate pretreated for 15 mins followed by substrate addition measured for 6 mins by Ellman's method
Summary of the method: (§1)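 Ellman spectrophotometric assay in 0.1 M phosphate buffer pH 8.0 with DTNB, 25 °C. AChE (electric eel, Type V-S) or BChE was preincubated 15 min with compound before adding acetylthiocholine iodide or butyrylthiocholine iodide, respectively. Absorbance change at 412 nm was read for 6 min. Five concentrations were tested in triplicate, corrected by a nonenzymatic blank, with a no-inhibitor reference.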

[2] = target: Cholinesterase (Equus caballus, UniProt P81908); test: Inhibition of equine serum BChE using butyrylthiocholine iodide as substrate pretreated for 15 mins followed by substrate addition measured for 6 mins by Ellman's method; conditions: read-out: IC50; summary of the method: as §1
Cholinesterase, sequence (P81908 whole entry, the tested form may be a part): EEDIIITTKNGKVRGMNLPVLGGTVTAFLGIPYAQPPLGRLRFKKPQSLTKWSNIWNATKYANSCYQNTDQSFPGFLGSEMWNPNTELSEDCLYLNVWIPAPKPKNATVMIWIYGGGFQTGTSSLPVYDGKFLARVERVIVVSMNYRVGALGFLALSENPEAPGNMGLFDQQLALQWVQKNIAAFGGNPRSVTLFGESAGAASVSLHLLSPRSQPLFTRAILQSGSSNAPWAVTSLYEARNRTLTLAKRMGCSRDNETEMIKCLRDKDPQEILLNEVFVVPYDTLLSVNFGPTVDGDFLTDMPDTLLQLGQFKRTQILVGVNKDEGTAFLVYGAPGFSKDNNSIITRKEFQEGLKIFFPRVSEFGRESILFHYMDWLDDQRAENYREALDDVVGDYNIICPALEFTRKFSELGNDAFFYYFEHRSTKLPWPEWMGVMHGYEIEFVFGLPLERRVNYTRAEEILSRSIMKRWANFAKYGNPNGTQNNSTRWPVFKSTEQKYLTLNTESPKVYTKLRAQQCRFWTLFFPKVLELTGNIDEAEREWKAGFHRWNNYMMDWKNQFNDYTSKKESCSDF

[3] = test system: Aspergillus brasiliensis; test: Antifungal activity against Aspergillus brasiliensis PTCC 5011 assessed as diameter of inhibition zone at 200 ug per disc after 72 hrs by agar disc diffusion method; format: functional; conditions: PTCC 5011, 72 h, read-out: DIZ
Summary of the method: (§2)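 Agar disc diffusion against mold. Compounds at 20 mg mL⁻¹ in DMSO, filter-sterilised. 6 mm discs carried 10 µl (200 µg per disc), with DMSO discs as negative control. Incubation 72 h at 30 °C. Read-out is growth inhibition zone diameter, mean of 3 repeats (±1 mm).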

[4] = test system: Aspergillus brasiliensis; test: Antifungal activity against Aspergillus brasiliensis PTCC 5011; format: functional
[5] = test system: Klebsiella pneumoniae; test: Antibacterial activity against Klebsiella pneumoniae ATCC 10031 assessed as diameter of inhibition zone at 200 ug per disc after 24 hrs by agar disc diffusion method; format: functional; conditions: ATCC 10031, 24 h, read-out: DIZ
Summary of the method: (§3)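 Agar disc diffusion. Compounds at 20 mg mL⁻¹ in DMSO, filter-sterilised. 100 µL of 10⁸ CFU mL⁻¹ bacteria spread on nutrient agar. 6 mm discs carried 10 µl (200 µg per disc), with DMSO discs as negative control. Incubation 24 h at 37 °C. Read-out is inhibition zone diameter, mean of 3 repeats (±1 mm).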

[6] = test system: Escherichia coli; test: Antibacterial activity against Escherichia coli ATCC 10536 assessed as diameter of inhibition zone at 200 ug per disc after 24 hrs by agar disc diffusion method; format: functional; conditions: ATCC 10536, 24 h, read-out: DIZ; summary of the method: as §3
[7] = test system: Pseudomonas aeruginosa; test: Antibacterial activity against Pseudomonas aeruginosa ATCC 27853 assessed as diameter of inhibition zone at 200 ug per disc after 24 hrs by agar disc diffusion method; format: functional; conditions: ATCC 27853, 24 h, read-out: DIZ; summary of the method: as §3
[8] = test system: Pseudomonas aeruginosa; test: Antibacterial activity against Pseudomonas aeruginosa ATCC 27853; format: functional
[9] = test system: Staphylococcus aureus; test: Antibacterial activity against Staphylococcus aureus ATCC 29737 assessed as diameter of inhibition zone at 200 ug per disc after 24 hrs by agar disc diffusion method; format: functional; conditions: ATCC 29737, 24 h, read-out: DIZ; summary of the method: as §3
[10] = test system: Staphylococcus epidermidis; test: Antibacterial activity against Staphylococcus epidermidis ATCC 12228; format: functional
[11] = test system: Salmonella paratyphi; test: Antibacterial activity against Salmonella paratyphi A serotype ATCC 5702; format: functional
[12] = test system: Candida albicans; test: Antifungal activity against Candida albicans ATCC 10231; format: functional
[13] = test system: Klebsiella pneumoniae; test: Antibacterial activity against Klebsiella pneumoniae ATCC 10031; format: functional
[14] = test system: Escherichia coli; test: Antibacterial activity against Escherichia coli ATCC 10536; format: functional
[15] = test system: Aspergillus niger; test: Antifungal activity against Aspergillus niger ATCC 16404 assessed as diameter of inhibition zone at 200 ug per disc after 72 hrs by agar disc diffusion method; format: functional; conditions: ATCC 16404, 72 h, read-out: DIZ; summary of the method: as §2
[16] = test system: Proteus vulgaris; test: Antibacterial activity against Proteus vulgaris PTCC 1182 assessed as diameter of inhibition zone at 200 ug per disc after 24 hrs by agar disc diffusion method; format: functional; conditions: PTCC 1182, 24 h, read-out: DIZ; summary of the method: as §3
[17] = test system: Bacillus spizizenii; test: Antibacterial activity against Bacillus subtilis ATCC 6633; format: functional
[18] = test system: Staphylococcus aureus; test: Antibacterial activity against Staphylococcus aureus ATCC 29737; format: functional
[19] = test system: Staphylococcus epidermidis; test: Antibacterial activity against Staphylococcus epidermidis ATCC 12228 assessed as diameter of inhibition zone at 200 ug per disc after 24 hrs by agar disc diffusion method; format: functional; conditions: ATCC 12228, 24 h, read-out: DIZ; summary of the method: as §3
[20] = test system: Bacillus spizizenii; test: Antibacterial activity against Bacillus subtilis ATCC 6633 assessed as diameter of inhibition zone at 200 ug per disc after 24 hrs by agar disc diffusion method; format: functional; conditions: ATCC 6633, 24 h, read-out: DIZ; summary of the method: as §3
[21] = test system: Shigella dysenteriae; test: Antibacterial activity against Shigella dysenteriae PTCC 1188; format: functional
[22] = test system: Candida albicans; test: Antifungal activity against Candida albicans ATCC 10231 assessed as diameter of inhibition zone at 200 ug per disc after 48 hrs by agar disc diffusion method; format: functional; conditions: ATCC 10231, 48 h, read-out: DIZ
Summary of the method: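 Yeast tested by agar disc diffusion. Compounds at 20 mg mL⁻¹ in DMSO, filter-sterilised. 6 mm discs carried 10 µl (200 µg per disc), with DMSO discs as negative control. Incubation 48 h at 30 °C. Zone diameter was averaged over 3 repeats (±1 mm).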

[23] = test system: Aspergillus niger; test: Antifungal activity against Aspergillus niger ATCC 16404; format: functional
[24] = test system: Proteus vulgaris; test: Antibacterial activity against Proteus vulgaris PTCC 1182; format: functional
[25] = test system: Shigella dysenteriae; test: Antibacterial activity against Shigella dysenteriae PTCC 1188 assessed as diameter of inhibition zone at 200 ug per disc after 24 hrs by agar disc diffusion method; format: functional; conditions: PTCC 1188, 24 h, read-out: DIZ; summary of the method: as §3
[26] = test system: Salmonella paratyphi; test: Antibacterial activity against Salmonella paratyphi A serotype ATCC 5702 assessed as diameter of inhibition zone at 200 ug per disc after 24 hrs by agar disc diffusion method; format: functional, Salmonella enterica subsp. enterica serovar Paratyphi A; conditions: Salmonella enterica, ATCC 5702, 24 h; read-out: DIZ; summary of the method: as §3
[27] = Salmonella enterica subsp. enterica serovar Paratyphi A

Acetylcholinesterase (Electrophorus electricus), sequence (O42275 24-633 limits assumed): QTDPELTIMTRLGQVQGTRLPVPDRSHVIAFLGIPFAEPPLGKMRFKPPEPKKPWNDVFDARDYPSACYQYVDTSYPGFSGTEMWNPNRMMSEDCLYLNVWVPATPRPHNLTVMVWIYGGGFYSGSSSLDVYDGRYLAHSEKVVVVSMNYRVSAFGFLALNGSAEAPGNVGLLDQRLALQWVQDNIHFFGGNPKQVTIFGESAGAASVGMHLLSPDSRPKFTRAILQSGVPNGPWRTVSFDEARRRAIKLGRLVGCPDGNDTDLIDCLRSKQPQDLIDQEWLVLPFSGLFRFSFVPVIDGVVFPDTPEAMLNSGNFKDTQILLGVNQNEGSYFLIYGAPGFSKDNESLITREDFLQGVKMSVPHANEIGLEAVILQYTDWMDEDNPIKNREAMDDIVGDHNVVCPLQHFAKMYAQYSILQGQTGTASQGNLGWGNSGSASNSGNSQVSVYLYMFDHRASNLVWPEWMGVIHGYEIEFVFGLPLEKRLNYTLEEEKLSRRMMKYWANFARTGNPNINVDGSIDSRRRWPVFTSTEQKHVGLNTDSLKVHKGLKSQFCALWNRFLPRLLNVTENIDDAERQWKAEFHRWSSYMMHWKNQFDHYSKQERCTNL

SMILES: COc1ccccc1C1CC(c2cc3cc(Br)ccc3o2)=Nc2ccccc2S1 (centres undefined)
- inhibition [1]: inactive
- IC50 [2]: 1.8 µM

SMILES: COc1ccccc1C1CC(c2cc3ccccc3o2)=Nc2ccccc2S1 (centres undefined)
- inhibition [1]: inactive
- IC50 [2]: 4.8 µM

SMILES: O=[N+]([O-])c1ccc2oc(C3=Nc4ccccc4SC(c4c[nH]c5ccccc45)C3)cc2c1 (centres undefined)
- inhibition [1]: inactive
- IC50 [2]: 72 µM

SMILES: Brc1ccc2oc(C3=Nc4ccccc4SC(c4cccc5ccccc45)C3)cc2c1 (centres undefined)
- zone of inhibition at 200 µg/disc [3]: < 6 mm
- MIC [4]: inactive
- zone of inhibition at 200 µg/disc [5]: < 6 mm
- zone of inhibition at 200 µg/disc [6]: < 6 mm
- zone of inhibition at 200 µg/disc [7]: < 6 mm
- MIC [8]: inactive
- zone of inhibition at 200 µg/disc [9]: 10 mm
- MIC [10]: inactive
- MIC [11, 27]: inactive
- inhibition [1]: inactive
- MIC [12]: 25 µg/mL (≈ 51.6 µM)
- MIC [13]: inactive
- MIC [14]: inactive
- zone of inhibition at 200 µg/disc [15]: < 6 mm
- zone of inhibition at 200 µg/disc [16]: 19 mm
- IC50 [2]: 17 µM
- MIC [17]: 5 µg/mL (≈ 10.3 µM)
- MIC [18]: 5 µg/mL (≈ 10.3 µM)
- zone of inhibition at 200 µg/disc [19]: < 6 mm
- zone of inhibition at 200 µg/disc [20]: 12 mm
- MIC [21]: 50 µg/mL (≈ 103 µM)
- zone of inhibition at 200 µg/disc [22]: 14 mm
- MIC [23]: inactive
- MIC [24]: 12.5 µg/mL (≈ 25.8 µM)
- zone of inhibition at 200 µg/disc [25]: 14 mm
- zone of inhibition at 200 µg/disc [26]: < 6 mm

SMILES: O=[N+]([O-])c1ccc2oc(C3=Nc4ccccc4SC(c4cccc5ccccc45)C3)cc2c1 (centres undefined)
- zone of inhibition at 200 µg/disc [3]: < 6 mm
- MIC [4]: inactive
- zone of inhibition at 200 µg/disc [5]: 11 mm
- zone of inhibition at 200 µg/disc [6]: < 6 mm
- zone of inhibition at 200 µg/disc [7]: < 6 mm
- MIC [8]: inactive
- zone of inhibition at 200 µg/disc [9]: 20 mm
- MIC [10]: 0.25 µg/mL (≈ 0.555 µM)
- MIC ([11]; Salmonella enterica): 50 µg/mL (≈ 111 µM)
- inhibition [1]: inactive
- MIC [12]: 2.5 µg/mL (≈ 5.55 µM)
- MIC [13]: 50 µg/mL (≈ 111 µM)
- MIC [14]: inactive
- zone of inhibition at 200 µg/disc [15]: < 6 mm
- zone of inhibition at 200 µg/disc [16]: < 6 mm
- IC50 [2]: 55 µM
- MIC [17]: 0.125 µg/mL (≈ 0.277 µM)
- MIC [18]: 0.25 µg/mL (≈ 0.555 µM)
- zone of inhibition at 200 µg/disc [19]: 30 mm
- zone of inhibition at 200 µg/disc [20]: 15 mm
- MIC [21]: inactive
- zone of inhibition at 200 µg/disc [22]: 13 mm
- MIC [23]: inactive
- MIC [24]: inactive
- zone of inhibition at 200 µg/disc [25]: < 6 mm
- zone of inhibition at 200 µg/disc [26]: 11 mm

SMILES: Oc1ccc(C2CC(c3cc4cc(Br)ccc4o3)=Nc3ccccc3S2)cc1 (centres undefined)
- inhibition [1]: inactive
- IC50 [2]: 6.5 µM

SMILES: COc1cccc2cc(C3=Nc4ccccc4SC(c4ccc(O)cc4)C3)oc12 (centres undefined)
- inhibition [1]: inactive
- IC50 [2]: 4.1 µM

SMILES: Oc1ccc(C2CC(c3cc4ccccc4o3)=Nc3ccccc3S2)cc1 (centres undefined)
- inhibition [1]: inactive
- IC50 [2]: 14 µM

SMILES: COc1ccc(C2CC(c3cc4ccccc4o3)=Nc3ccccc3S2)cc1 (centres undefined)
- inhibition [1]: inactive
- IC50 [2]: 4 µM

SMILES: O=[N+]([O-])c1ccc2oc(C3=Nc4ccccc4SC(c4ccccc4F)C3)cc2c1 (centres undefined)
- zone of inhibition at 200 µg/disc [3]: < 6 mm
- MIC [4]: inactive
- zone of inhibition at 200 µg/disc [5]: < 6 mm
- zone of inhibition at 200 µg/disc [6]: 12 mm
- zone of inhibition at 200 µg/disc [7]: < 6 mm
- MIC [8]: inactive
- zone of inhibition at 200 µg/disc [9]: 17 mm
- MIC [10]: 5 µg/mL (≈ 11.9 µM)
- MIC [11, 27]: inactive
- inhibition [1]: inactive
- MIC [12]: 0.125 µg/mL (≈ 0.299 µM)
- MIC [13]: inactive
- MIC [14]: 50 µg/mL (≈ 119 µM)
- zone of inhibition at 200 µg/disc [15]: < 6 mm
- zone of inhibition at 200 µg/disc [16]: 23 mm
- IC50 [2]: 22 µM
- MIC [17]: inactive
- MIC [18]: 2.5 µg/mL (≈ 5.97 µM)
- zone of inhibition at 200 µg/disc [19]: 10 mm
- zone of inhibition at 200 µg/disc [20]: < 6 mm
- MIC [21]: inactive
- zone of inhibition at 200 µg/disc [22]: 19 mm
- MIC [23]: inactive
- MIC [24]: 0.125 µg/mL (≈ 0.299 µM)
- zone of inhibition at 200 µg/disc [25]: < 6 mm
- zone of inhibition at 200 µg/disc [26]: < 6 mm

SMILES: c1ccc2c(c1)N=C(c1cc3ccccc3o1)CC(c1c[nH]c3ccccc13)S2 (centres undefined)
- inhibition [1]: inactive
- IC50 [2]: 60 µM

From ChEMBL document CHEMBL4118244, “Design, synthesis and biological evaluation of benzofuran appended benzothiazepine derivatives as inhibitors of butyrylcholinesterase and antimicrobial agents” (Bioorg Med Chem, 2018)
